Consider one molecule from ChEMBL document CHEMBL5136969, “A niclosamide-tobramycin hybrid adjuvant potentiates cefiderocol against P. aeruginosa” (2021).

The test system of assay [1] is Escherichia coli. Description: Potentiation of niclosamide-induced antibiotic activity against Escherichia coli ATCC 25922 assessed as MIC fold reduction at 8 ug/ml after 18 hrs by microbroth dilution method. It is filed as functional. To be noted: dose 8 µg/ml.
The test system of assay [2] is Pseudomonas aeruginosa. Description: Potentiation of minocycline-induced antibiotic activity against Pseudomonas aeruginosa PAO1 assessed as MIC fold reduction at 8 ug/ml after 18 hrs by microbroth dilution method. Format: functional. To be noted: dose 8 µg/ml. An outline of the steps:
(§1)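 Adjuvant held at a fixed 8 μg/mL while the antibiotic was 2-fold serially diluted in Mueller-Hinton broth (MHB), per CLSI microbroth dilution. Overnight cultures were adjusted in saline to 0.5 McFarland, then diluted 1:50 in MHB to about 5 × 10^5 CFU/mL final, and incubated 18 h at 37 °C. MIC was the lowest concentration with no visible turbidity, confirmed at 590 nm. Fold potentiation = MIC alone / MIC with adjuvant.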
(Dilution methods test growth across graded concentrations, often in twofold steps.)

Assay [3] relates to Acinetobacter baumannii. Description: Potentiation of minocycline-induced antibiotic activity against Acinetobacter baumannii ATCC 17978 assessed as MIC fold reduction at 8 ug/ml after 18 hrs by microbroth dilution method. It is filed as functional. To be noted: dose 8 µg/ml. An outline of the steps: as §1
The subject of assay [4] is Acinetobacter baumannii. Description: Potentiation of rifampicin-induced antibiotic activity against Acinetobacter baumannii ATCC 17978 assessed as MIC fold reduction at 8 ug/ml after 18 hrs by microbroth dilution method. To be noted: dose 8 µg/ml. It is filed as functional.
In assay [5] the test system is Escherichia coli. Description: Potentiation of chloamphenicol-induced antibiotic activity against Escherichia coli ATCC 25922 assessed as MIC fold reduction at 8 ug/ml after 18 hrs by microbroth dilution method. Format: functional. To be noted: dose 8 µg/ml. A digest of the protocol:
as §1

In assay [6] the test system is Escherichia coli. Description: Potentiation of fosfomycin-induced antibiotic activity against Escherichia coli ATCC 25922 assessed as MIC fold reduction at 8 ug/ml after 18 hrs by microbroth dilution method. It is filed as functional. To be noted: dose 8 µg/ml. An outline of the steps: as §1
The test system of assay [7] is Acinetobacter baumannii. Description: Potentiation of cotrimoxazole-induced antibiotic activity against Acinetobacter baumannii ATCC 17978 assessed as MIC fold reduction at 8 ug/ml after 18 hrs by microbroth dilution method. It is filed as functional. To be noted: dose 8 µg/ml. An outline of the steps:
as §1

Assay [8] concerns Pseudomonas aeruginosa. Description: Antibacterial activity against Pseudomonas aeruginosa PAO1 assessed as reduction in bacterial growth after 18 hrs by microbroth dilution method. It is filed as functional. A digest of the protocol: (§2)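 CLSI broth microdilution. Overnight cultures were adjusted in saline to 0.5 McFarland, diluted 1:50 in Mueller-Hinton broth (MHB), and inoculated at about 5 × 10^5 CFU/mL. Agents were 2-fold serially diluted in MHB, mixed 1:1 with inoculum, and held at 37 °C for 18 h. MIC was the lowest concentration with no visible turbidity, confirmed at 590 nm.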

The test system of assay [9] is Pseudomonas aeruginosa. Description: Potentiation of ceftolozane-induced antibiotic activity against MDR clinical isolate Pseudomonas aeruginosa PA259 assessed as MIC fold reduction at 8 ug/ml after 18 hrs by microbroth dilution method. Format: functional, organism-based. To be noted: dose 8.0 µg/ml. A digest of the protocol:
as §1

Assay [10] concerns Pseudomonas aeruginosa. Description: Potentiation of cefiderocol-induced antibiotic activity against MDR clinical isolate Pseudomonas aeruginosa PA260 assessed as MIC fold reduction at 8 ug/ml after 18 hrs by microbroth dilution method. To be noted: dose 8.0 µg/ml. Format: functional, organism-based. An outline of the steps: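 Initial screen in MHB using a fixed 8 μg mL−1 of adjuvant combined with each antibiotic under 2-fold dilution. Broth microdilution used about 5 × 10^5 CFU/mL at 37 °C for 18 h, with visible turbidity read and confirmed at 590 nm. Fold-potentiation = antibiotic MIC alone ÷ antibiotic MIC with adjuvant.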

For assay [11], the system named is Pseudomonas aeruginosa. Description: Antibacterial activity against MDR clinical isolate Pseudomonas aeruginosa PA260 assessed as reduction in bacterial growth after 18 hrs by microbroth dilution method. It is filed as functional. An outline of the steps: as §2
Assay [12] deals with Pseudomonas aeruginosa. Description: Antibacterial activity against MDR clinical isolate Pseudomonas aeruginosa PA262 assessed as reduction in bacterial growth after 18 hrs by microbroth dilution method. It is filed as functional. A digest of the protocol:
as §2

Assay [13] has as its system Pseudomonas aeruginosa. Description: Antibacterial activity against MDR clinical isolate Pseudomonas aeruginosa PA264 assessed as reduction in bacterial growth after 18 hrs by microbroth dilution method. It is filed as functional. An outline of the steps: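 Broth microdilution per CLSI in Mueller-Hinton broth (MHB). Overnight cultures were adjusted to 0.5 McFarland in saline, diluted 1:50 in MHB, and added at about 5 × 10^5 CFU/mL final to equal volumes of 2-fold serial dilutions of agent. Incubation was 18 h at 37 °C. MIC was the lowest concentration with no visible turbidity, confirmed by absorbance at 590 nm.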

For assay [14], the system named is Pseudomonas aeruginosa. Description: Antibacterial activity against […] Pseudomonas aeruginosa PAO1 assessed as reduction in bacterial growth after 18 hrs in presence of cefiderocol by microbroth dilution method. Format: functional. An outline of the steps: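 Checkerboard in MHB. Cefiderocol was 2-fold serially diluted along one axis and the adjuvant along the other. Inoculum was prepared from 0.5 McFarland saline suspensions diluted 1:50 in MHB, giving about 5 × 10^5 CFU/mL final. Plates ran 18 h at 37 °C, with turbidity confirmed at 590 nm. FIC = combination MIC ÷ MIC alone for each agent, and FIC index = sum of both. Interpretation: ≤0.5 synergy, >0.5–4 additive, >4 antagonism.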

For assay [15], the system named is Pseudomonas aeruginosa. Description: Antibacterial activity against colistin-resistant clinical isolate Pseudomonas aeruginosa PA91433 assessed as reduction in bacterial growth after 18 hrs in presence of cefiderocol by microbroth dilution method. It is filed as functional. An outline of the steps: (§3)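 Checkerboard in MHB (iron-replete, not iron-depleted CAMHB). Cefiderocol was 2-fold serially diluted along one axis and the adjuvant along the other. Inoculum was 0.5 McFarland diluted 1:50, about 5 × 10^5 CFU/mL final. Incubation was 18 h at 37 °C, with turbidity read visually and confirmed at 590 nm. FIC was the MIC in combination over the MIC alone for each agent, and the FIC index was their sum. Cut-offs were ≤0.5 synergy, >0.5–4 additive, >4 antagonism.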

For assay [16], the system named is Pseudomonas aeruginosa. Description: Antibacterial activity against MDR clinical isolate Pseudomonas aeruginosa PA100036 assessed as potentiation of cefiderocol antibacterial activity by measuring FIC index after 18 hrs by microbroth dilution method. Format: functional. A digest of the protocol: as §3
Assay [17] has as its system Acinetobacter baumannii. Description: Antibacterial activity against Acinetobacter baumannii AB92247 assessed as reduction in bacterial growth after 18 hrs by microbroth dilution method. Format: functional. A digest of the protocol:
(§4)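 CLSI microbroth dilution in MHB. Overnight cultures were adjusted to 0.5 McFarland in saline, diluted 1:50, and inoculated at about 5 × 10^5 CFU/mL. Agents were 2-fold serially diluted and incubated 18 h at 37 °C. MIC is the lowest concentration without visible turbidity, confirmed by absorbance at 590 nm. Medium with and without cells served as controls.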

Assay [18] concerns Acinetobacter baumannii. Description: Antibacterial activity against Acinetobacter baumannii AB92247 assessed as potentiation of cefiderocol antibacterial activity by measuring FIC after 18 hrs by microbroth dilution method. It is filed as functional. An outline of the steps: (§5)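 Checkerboard in Mueller-Hinton broth: cefiderocol 2-fold diluted on one axis, adjuvant 2-fold on the other. Overnight cultures were adjusted to 0.5 McFarland in saline, diluted 1:50 in MHB, and inoculated at about 5 × 10^5 CFU/mL. Incubation was 18 h at 37 °C. Turbidity was read visually and confirmed at 590 nm. FIC index = FIC of antibiotic + FIC of adjuvant; ≤0.5 synergy, >4 antagonism.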

Assay [19] concerns Escherichia coli. Description: Antibacterial activity against Escherichia coli 107115 assessed as reduction in bacterial growth after 18 hrs by microbroth dilution method. It is filed as functional. A digest of the protocol:
as §4

A further assay relates to Klebsiella pneumoniae. Description: Antibacterial activity against Klebsiella pneumoniae KP113250 assessed as reduction in bacterial growth after 18 hrs by microbroth dilution method. It is filed as functional. An outline of the steps: as §4
Assay [20] has as its system Escherichia coli. Description: Antibacterial activity against Escherichia coli 107115 assessed as reduction in bacterial growth after 18 hrs in presence of cefiderocol by microbroth dilution method. Format: functional. A digest of the protocol:
as §5

Assay [21] has as its system Pseudomonas aeruginosa. Description: Potentiation of cefiderocol-induced antibiotic activity against MDR clinical isolate Pseudomonas aeruginosa PA259 assessed as MIC fold reduction at 8 ug/ml after 18 hrs by microbroth dilution method. To be noted: dose 8 µg/ml.

Structures are written as SMILES. In brackets after ≈: the same amount, converted by molar mass. Activity calls are given as the source filed them.

In the case of `NC[C@H]1O[C@H](O[C@H]2[C@H](OCCCCc3cn(-c4ccc(NC(=O)c5cc(Cl)ccc5O)cc4)nn3)[C@@H](O[C@H]3O[C@H](CO)[C@@H](O)[C@H](N)[C@H]3O)[C@H](N)C[C@@H]2N)[C@H](N)C[C@@H]1O`, the “fold change (FC)” value in the assay on Escherichia coli [1], in the assay with Pseudomonas aeruginosa [2], in the assay on Acinetobacter baumannii [3], in the assay with Acinetobacter baumannii [4], in the assay on Escherichia coli [5] and in the assay on Escherichia coli [6] was 4 each time. The “fold change (FC)” value with Acinetobacter baumannii [7] came to 4; in the assay with Pseudomonas aeruginosa [21], 32. The MIC (in general, the least concentration at which growth counts as inhibited) with Pseudomonas aeruginosa [8] is 64 µg/mL (≈ 76.5 µM); in the assay on Pseudomonas aeruginosa [11], greater than 128 µg/mL; in the assay on Pseudomonas aeruginosa [12], greater than 128 µg/mL; in the assay on Pseudomonas aeruginosa [13], greater than 128 µg/mL; in the assay on Pseudomonas aeruginosa [14], 0.5 µg/mL; in the assay on Pseudomonas aeruginosa [15], 1 µg/mL. Moreover, the MIC in the assay on Acinetobacter baumannii [17] was greater than 128 µg/mL; with Escherichia coli [19] it was greater than 128 µg/mL; in the assay with Klebsiella pneumoniae it was greater than 128 µg/mL; in the assay with Escherichia coli [20], 0.25 µg/mL. Also, the result in the assay with Pseudomonas aeruginosa [9] and with Pseudomonas aeruginosa [10] was Active. Further, the FIC in the assay on Pseudomonas aeruginosa [16] stood at 1; in the assay on Acinetobacter baumannii [18] it was 0.5.
